Many of the other results were omitted from the sample, so hits are more common in it than they were.
CHOP UPR activ – activators of apoptotic arm of unfolded protein response (CHOP); 330,000 compounds, 0.34% hits; activation, % at 10 µM; CHO-CHOP luciferase reporter, UPR activation, luminescence; percent of tunicamycin response over DMSO baseline;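 active means at 10 µM dose, activation of 40% or more, normalized to positive control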;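 further: 100% = tunicamycin at 10 µg/mL and 0% = DMSO alone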
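measured by = luciferase luminescence | assay system = CHO-CHOP cells, stable luciferase reporter of PERK-eIF2a-CHOP signalling | amount = 500 reporter cells seeded per well | timing = 6 h compound exposure at 37 °C after overnight seeding | controls = positive tunicamycin 10 µg/mL, negative DMSO alone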
Lmaj promast – Leishmania major promastigote growth inhibition; Leishmania major promastigotes, resazurin fluorescence viability; 200,000 compounds, 9% hits; inhibition, % at 10 µM; AID 1063; in the data active means inhibition above about 50%;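 further: promastigotes grown with compound for 44 hours at 28 °C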
UPR XBP1 act – activators of adaptive arm of unfolded protein response (XBP1); activation, % at 20 µM; CHO-XBP1 luciferase reporter, IRE1-XBP1 UPR activation, luminescence; percent of tunicamycin response, DMSO as zero; AID 463104; 330,000 compounds, 0.33% hits;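 active means versus positive control, 20 µM dose yields 30% or more activation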;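 further: 100% = tunicamycin at 10 µg/mL and 0% = DMSO only wells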
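Material: CHO cell line with stable XBP1 luciferase reporter; schedule: 16-18 h cell attachment at 37 °C, then 6 h compound exposure; signal: glow luminescence from Steady-Glo reagent; medium: serum-containing F12 medium, 10% FBS; benchmarks: tunicamycin 10 µg/mL and vehicle-only wells; read-out: percent activation relative to tunicamycin reference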
Dynein cargo inh – blocks dynein driven cargo transport along microtubules; 220,000 compounds, 0.47% hits; z-score, hits read low; 3617.4 mouse cells, GR-EGFP nuclear translocation imaging; test concentration mostly 20 µM; stimulated with dexamethasone, 1 µM; hits give low values;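 active means plate z-score of nuclear minus cytoplasmic receptor signal below a set negative limit, without overly bright fluorescence or cell loss, cut at about -3.5 in these data, passing the limit was not always enough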;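 further: z-score of nuclear minus cytoplasmic ring GR-EGFP intensity difference per well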
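medium = tetracycline-free induction medium containing charcoal-stripped FBS | probe or stimulus = dexamethasone, 1.0 µM final | timing = 48 h induction, then 1 h compound, then 30 min agonist, 37 °C | detection = automated 10x imaging of fixed Hoechst-stained cells | read-out basis = nuclear versus cytoplasmic GR-EGFP signal, averaged per well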
T cruzi repl – T. cruzi replication inhibition; T. cruzi beta-gal in NIH3T3, luminescence, 90 h; inhibition, % (concentration not given with the values); 300,000 compounds, 1.4% hits; AID 1885;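 active means mean inhibition across valid replicates above about 55%, limit read from the data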;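 further: signal also drops with host cell toxicity which is not excluded here; 0% = plate median of DMSO wells and 100% = zero luminescence signal; higher percent means less beta-gal luminescence so fewer parasites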
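System: NIH/3T3 fibroblasts plus reporter T. cruzi. Medium: DMEM plus 2% FBS. Probe or stimulus: 5000 reporter trypomastigotes per well. Compound: single 50 nL compound addition per well in DMSO. Incubation: co-culture of at least 90 h after 3 h attachment. Detection: GalScreen β-gal luminescence, detergent lysis, 60 min. Evaluation: parasite load inhibition, %.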
CHOP inh – CHOP inhibition in unfolded protein response. inhibition, % at 10 µM. AID 2732. 220,000 compounds, 3.8% hits. CHO-K1 CHOP-promoter luciferase, tunicamycin-induced, 15-18 h;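 active means compounds that reduced the stress-induced luciferase reporter signal by more than about 70% of percent inhibition, limit read from the data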;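 further: 0% = tunicamycin plus vehicle and 100% = wells without tunicamycin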
UPR XBP1 confirm – confirmation of adaptive unfolded protein response (XBP1) activators | 1,000 compounds, 63% hits | AID 485299 | CHO-XBP1 IRE1-XBP1 luciferase reporter, luminescence | shares compounds with UPR XBP1 act | activation, % at 20 µM;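 active means reporter signal at least 30% of the positive control's activation in two or more of four replicate wells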;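 further: plate controls were DMSO negative control for no effect and tunicamycin 10 µg/mL positive control for full effect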
Numbers without * were called inactive.

For COc1cc(Cn2nnc3ccccc32)cc(Br)c1O the results were CHOP UPR activ 3, UPR XBP1 act 0 and T cruzi repl -2.
Screening CCN1CCN(C(=O)C2CC(=O)N(c3ccc(Cl)cc3)C2)CC1 (stereo unspecified) returned CHOP UPR activ 2, UPR XBP1 act -1 and T cruzi repl -3.
O=C(c1ccc(Br)o1)N1CCN(c2ccc3nnc(-c4ccccc4)n3n2)CC1 was read as CHOP UPR activ -2, Lmaj promast 23, UPR XBP1 act 0, Dynein cargo inh 1.4, T cruzi repl 34 and CHOP inh -11.
`Cc1ccccc1NC(=O)N1CCCC(c2nc(-c3ccc(F)cc3)no2)C1` (stereo unspecified) gave CHOP UPR activ 0, Lmaj promast 2, UPR XBP1 act -1, Dynein cargo inh 0.35, T cruzi repl 17 and CHOP inh 15.
CCCNC(=O)c1ccc2c(=O)c(O)c(-c3ccc(OC)cc3)[nH]c2c1 was read as CHOP UPR activ 3, UPR XBP1 act 63*, Dynein cargo inh -0.6, T cruzi repl -32, CHOP inh 39 and UPR XBP1 confirm 56*.
Cc1ccc(C(=O)N/N=C\c2ccc(-c3ccc([N+](=O)[O-])cc3)o2)cn1 was read as CHOP UPR activ 0, UPR XBP1 act 3, Dynein cargo inh 0.55, T cruzi repl 11 and CHOP inh 14.
COc1cc(NC(=O)CCc2nnc3ccc(N4CCOCC4)nn23)cc(OC)c1OC was read as CHOP UPR activ 1, UPR XBP1 act -5 and T cruzi repl -16.
C#CCn1c(=NC(=O)c2ccc(Br)s2)sc2cccc(OC)c21 was read as CHOP UPR activ 6, Lmaj promast 10, UPR XBP1 act 73*, Dynein cargo inh -0.63, T cruzi repl 36, CHOP inh 50 and UPR XBP1 confirm 73*.
`O=C1OC(Nc2cc(Br)cc3cccnc23)c2ccccc21` (stereo unspecified) gave CHOP UPR activ 3, Lmaj promast 0, UPR XBP1 act -6, Dynein cargo inh 0.031, T cruzi repl -11 and CHOP inh 2.
For N#C/C(=C\Nc1ccc2cn[nH]c2c1)c1nc(-c2ccc(Cl)cc2)cs1 the results were CHOP UPR activ 12, Lmaj promast 9, UPR XBP1 act 101*, Dynein cargo inh 0.39, T cruzi repl 38, CHOP inh 14 and UPR XBP1 confirm 72*.
C/C(=N/NC(=O)c1ccc(Cl)s1)c1ccc(NC(=O)COc2ccc(Cl)cc2)cc1 was read as CHOP UPR activ 20, Lmaj promast -3, UPR XBP1 act 37*, Dynein cargo inh -0.23, T cruzi repl 1, CHOP inh 62 and UPR XBP1 confirm 53*.
For COc1ccc(C(=O)Nc2cccc(/C=C/c3nc4ccccc4c(=O)[nH]3)c2)cc1 the results were CHOP UPR activ 5, UPR XBP1 act 52*, Dynein cargo inh -0.61, T cruzi repl 17, CHOP inh 91* and UPR XBP1 confirm 69*.
For C=CCn1c(=O)c2ccc(C(=O)NCc3ccccc3)cc2n(Cc2ccc(C)cc2)c1=O the results were CHOP UPR activ 1, Lmaj promast 8, UPR XBP1 act 44*, Dynein cargo inh 2.5, T cruzi repl -13, CHOP inh 79* and UPR XBP1 confirm 18.
Cc1ccc(NC(=O)CSc2nc3c([nH]c4ccccc43)c(=O)n2C)cc1 was read as CHOP UPR activ 20, Lmaj promast -11, UPR XBP1 act 6, Dynein cargo inh -0.056, T cruzi repl 11 and CHOP inh 58.
Screening CCCCCCc1c(C)c2ccc(OCC(=O)N[C@@H](Cc3ccccc3)C(=O)O)cc2oc1=O returned CHOP UPR activ -1, UPR XBP1 act -4 and T cruzi repl 12.
For CCN1CCN(c2ccc(NC(=O)c3cccc(S(=O)(=O)N4CCCC4)c3)cc2)CC1 the results were CHOP UPR activ 1 and UPR XBP1 act 0.
For COc1cc(CN2CCC(C(=O)NCC(C)(C)CN(C)C)CC2)ccc1OCc1ccccc1 the results were CHOP UPR activ 1, UPR XBP1 act -3 and T cruzi repl -2.
`COCCCNCC1C(Oc2ccc(Cl)cc2)C(=O)N1c1ccccc1C` (stereo unspecified) gave CHOP UPR activ 0, Lmaj promast 84*, UPR XBP1 act 36*, Dynein cargo inh 1.3, T cruzi repl -8, CHOP inh 13 and UPR XBP1 confirm -1.
`CC(=O)Nc1ccc(OC(=O)c2ccc(Br)c([N+](=O)[O-])c2)cc1` gave CHOP UPR activ 2, Lmaj promast -5, UPR XBP1 act 0, Dynein cargo inh -1, T cruzi repl -12 and CHOP inh -26.
For Cc1ccc(C(=O)N2N=C(c3ccc(Br)cc3)CC2c2ccccc2O)cc1 (stereo unspecified) the results were CHOP UPR activ 5, UPR XBP1 act 40*, T cruzi repl 55* and UPR XBP1 confirm 41*.
COC(=O)Nc1ccc2c(c1)ncn2C1CCCCC1 was read as CHOP UPR activ 3, Lmaj promast 20, UPR XBP1 act 3, Dynein cargo inh 0.77, T cruzi repl 18 and CHOP inh 12.
Cc1ccc2c(c1)C(=O)C(=O)N2Cc1ccc(Br)cc1 was read as CHOP UPR activ 2, UPR XBP1 act 52* and UPR XBP1 confirm 40*.
CC1CCc2c(sc(NC(=O)CCc3nc4ccccc4c(=O)[nH]3)c2C#N)C1 (stereo unspecified) was read as CHOP UPR activ 21, UPR XBP1 act 169* and UPR XBP1 confirm 198*.
Cc1ccc(NC2=C(Cl)C(=O)OC2OC(C)C)c(C)c1 (stereo unspecified) was read as CHOP UPR activ 2, Lmaj promast -1, UPR XBP1 act 36*, Dynein cargo inh -0.51, T cruzi repl -20, CHOP inh 15 and UPR XBP1 confirm 0.
Screening COc1cccc(/C=N/NC(=O)c2ccc(=O)n(C)c2)c1OC returned CHOP UPR activ 2, Lmaj promast -6, UPR XBP1 act -1, Dynein cargo inh -0.9, T cruzi repl -2 and CHOP inh 4.
`N#Cc1cnn2c1nc(N1CCCCC1)c1ccccc12` gave CHOP UPR activ 14, Lmaj promast 7, UPR XBP1 act 47*, Dynein cargo inh -0.1, T cruzi repl -1, CHOP inh 52 and UPR XBP1 confirm 41*.
